This is an account of results in ChEMBL document CHEMBL3826951, “Discovery of Benzocycloalkane Derivatives Efficiently Blocking Bacterial Virulence for the Treatment of Methicillin-Resistant S. aureus (MRSA) Infections by Targeting Diapophytoene Desaturase (CrtN)” (J Med Chem, 2016).

Data set [1] has as its system Staphylococcus aureus. In words: Attenuation of methicillin-resistant Staphylococcus aureus Mu 50 virulence in BALB/c mouse systemic infection model assessed as decrease in bacterial survival in liver at 50 mg/kg, ip administered every 12 hrs for 108 hrs followed by bacterial challenge after first 12 hrs of compound dosing measured 5 days post infection. To be noted: Mu50. Format: functional. In outline:
(§1)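 Female BALB/c mice, 6-8 weeks old. Dosed ip every 12 h for 108 h. Challenged with 100 µL at 12 h: 1.6 × 10^8 CFU Mu50 or 4 × 10^7 CFU USA400 MW2. Sacrificed 5 days post-infection. Livers and kidneys homogenised in PBS/0.1% Triton X-100, serially plated on TSA, CFU counted; two-tailed Mann-Whitney.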

Data set [2] relates to Staphylococcus aureus. The data set can be described thus: Attenuation of methicillin-resistant Staphylococcus aureus Mu 50 virulence in BALB/c mouse systemic infection model assessed as decrease in bacterial survival in kidney at 50 mg/kg, ip administered every 12 hrs for 108 hrs followed by bacterial challenge after first 12 hrs of compound dosing measured 5 days post infection. Format: functional. The following applies: Mu50. Summed up:
as §1

Data set [3] has as its system Staphylococcus aureus. In words: Attenuation of methicillin-resistant Staphylococcus aureus USA400 MW2 virulence in BALB/c mouse systemic infection model assessed as decrease in bacterial burden in liver at 50 mg/kg, ip administered every 12 hrs for 108 hrs followed by bacterial challenge after first 12 hrs of compound dosing measured 5 days post infection. The data set is classed as functional. In outline:
as §1

For data set [4], the system named is Staphylococcus aureus. The data set can be described thus: Attenuation of methicillin-resistant Staphylococcus aureus USA400 MW2 virulence in BALB/c mouse systemic infection model assessed as decrease in bacterial burden in liver at 200 mg/kg, ip administered every 12 hrs for 108 hrs followed by bacterial challenge after first 12 hrs of compound dosing measured 5 days post infection. Format: functional. Summed up:
as §1

Data set [5] has as its system Staphylococcus aureus. In words: Attenuation of methicillin-resistant Staphylococcus aureus Mu 50 virulence in BALB/c mouse systemic infection model assessed as decrease in bacterial survival in kidney at 200 mg/kg, ip administered every 12 hrs for 108 hrs followed by bacterial challenge after first 12 hrs of compound dosing measured 5 days post infection. Format: functional, Mu50. Summed up: as §1

Data set [6] addresses T1, 4,4'-diapophytoene synthase (Staphylococcus aureus, UniProt A9JQL9).
T1 sequence (A9JQL9 whole entry): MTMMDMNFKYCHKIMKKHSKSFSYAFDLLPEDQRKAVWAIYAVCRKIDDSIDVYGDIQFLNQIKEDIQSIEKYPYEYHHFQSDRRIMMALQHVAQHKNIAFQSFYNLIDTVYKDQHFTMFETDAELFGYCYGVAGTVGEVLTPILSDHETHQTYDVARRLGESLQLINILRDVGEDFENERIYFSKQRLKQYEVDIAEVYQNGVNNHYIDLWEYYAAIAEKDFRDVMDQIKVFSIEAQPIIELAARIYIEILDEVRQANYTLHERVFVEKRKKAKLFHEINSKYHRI
In words: Inhibition of Staphylococcus aureus ATCC 27659 full length His-tagged dehydrosqualene synthase expressed in Escherichia coli BL21 (DE3) cells assessed as reduction in staphyloxanthin pigment formation after 72 hrs by spectrophotometric analysis.

Data set [7] has as its system Staphylococcus aureus. The data set can be described thus: Attenuation of methicillin-resistant Staphylococcus aureus Mu 50 virulence in BALB/c mouse systemic infection model assessed as decrease in bacterial survival in liver at 200 mg/kg, ip administered every 12 hrs for 108 hrs followed by bacterial challenge after first 12 hrs of compound dosing measured 5 days post infection. The data set is classed as functional, Mu50. In outline:
as §1

In data set [8] the target is T2, 4,4'-diapophytoene desaturase (4,4'-diaponeurosporene-forming) (Staphylococcus aureus (strain Newman), UniProt O07855).
T2 sequence (O07855 whole entry): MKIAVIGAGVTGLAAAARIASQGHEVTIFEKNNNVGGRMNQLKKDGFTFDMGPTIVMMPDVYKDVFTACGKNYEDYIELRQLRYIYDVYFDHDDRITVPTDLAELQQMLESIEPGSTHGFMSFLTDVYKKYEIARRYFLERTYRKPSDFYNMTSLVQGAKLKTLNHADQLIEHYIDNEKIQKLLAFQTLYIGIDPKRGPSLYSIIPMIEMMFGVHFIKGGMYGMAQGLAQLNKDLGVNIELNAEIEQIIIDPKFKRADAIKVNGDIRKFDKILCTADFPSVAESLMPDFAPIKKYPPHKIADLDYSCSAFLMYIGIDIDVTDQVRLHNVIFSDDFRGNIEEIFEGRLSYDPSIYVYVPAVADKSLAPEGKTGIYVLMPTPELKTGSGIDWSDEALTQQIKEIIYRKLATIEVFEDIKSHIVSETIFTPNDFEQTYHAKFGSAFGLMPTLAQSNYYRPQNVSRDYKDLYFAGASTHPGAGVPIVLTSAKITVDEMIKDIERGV
In words: Inhibition of diapophytoene desaturase in Staphylococcus aureus Newman assessed as reduction in staphyloxanthin pigment formation after 48 hrs by spectrophotometry. The arrangement: species or system Staphylococcus aureus subsp. aureus str. Newman.

The test system of data set [9] is Trichophyton mentagrophytes. In words: Antifungal activity against naftifine-sensitive Trichophyton mentagrophytes after 7 days by serial dilution method. The data set is classed as functional. In outline: (§2)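 Broth serial dilution in 96-well plates per NCCLS recommendations. Medium: RPMI 1640 buffered with 0.165 M MOPS. Fungi were ATCC strains or clinical isolates.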

The next data set deals with Trichophyton rubrum. The data set can be described thus: Antifungal activity against naftifine-sensitive Trichophyton rubrum after 7 days by serial dilution method. Format: functional. In outline:
as §2

Another data set has as its system Nannizzia gypsea. In words: Antifungal activity against naftifine-sensitive Microsporum gypseum after 7 days by serial dilution method. Format: functional. Summed up:
as §2

For the next data set, the system named is Trichophyton verrucosum. The data set can be described thus: Antifungal activity against naftifine-sensitive Trichophyton verrucosum after 7 days by serial dilution method. Format: functional. Summed up: as §2
Data set [10] can be described thus: Aqueous solubility of the compound in water after 24 hrs by HPLC method. The data set is classed as physicochemical. Summed up: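 Excess solid stirred in pure water for 24 h, then filtered. Filtrate analysed by HPLC (10 µL injection). Concentration read against a calibration curve of peak area versus concentration, built from methanol solutions at 50–800 µg/mL.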

Data set [11] addresses T2, 4,4'-diapophytoene desaturase (4,4'-diaponeurosporene-forming). In words: Inhibition of 6x-His-tagged Staphylococcus aureus diapophytoene desaturase expressed in Escherichia coli BL21 (DE3) using diapophytoene substrate after overnight incubation.

Values after ≈ are worked out from the molar mass of the structure shown. Active and inactive are the calls of the source. No cut-off for these calls is given here.

Regarding `O=P([O-])([O-])C(CCCc1cccc(Oc2ccccc2)c1)S(=O)(=O)[O-].[K+].[K+].[K+]` (stereo not given), in the data set on Staphylococcus aureus [1], the outcome was Active. Further, the outcome in the data set on Staphylococcus aureus [2] and in the data set on Staphylococcus aureus [3] was inactive. Moreover, the values for the Activity in the data set with Staphylococcus aureus [4], in the data set with Staphylococcus aureus [5] and with Staphylococcus aureus [7] were 1.59 log10CFU, 0.3 log10CFU and 2.84 log10CFU, respectively. Moreover, the concentration for half-maximal inhibition (IC50) in data set [6] worked out at 83.4 nM.
In the case of `CN(C/C=C/c1ccccc1)Cc1cccc2c1CCCC2`, in data set [8], the half-inhibitory concentration (IC50) is above 1000 nM.
For the molecule `C(=C\c1ccccc1)/CNCc1ccc2c(c1)CCCCC2`, the half-maximal inhibitory concentration (IC50) in [8] was above 10000 nM.
Still for that read-out and setting: next, `CN(C/C=C/c1ccccc1)Cc1ccc2c(c1)CCC2`: 808 nM.
For `CN(C/C=C/C1CCCCC1)Cc1ccc2c(c1)CCCCC2`, the IC50 in [8] is above 10000 nM.
On to `COc1ccc(/C=C/CN(C)Cc2ccc3c(c2)CCCC3)cc1`, for which the IC50 in data set [8] came out at 12.2 nM.
On the same count and under the same terms, next, `CN(C/C=C/c1ccc(C(F)(F)F)cc1)Cc1ccc2c(c1)CCCCC2`: 10 nM; `CN(CCCc1ccccc1)Cc1ccc2c(c1)CCCCC2`: above 10000 nM.
For the molecule `OC(Cn1cncn1)(Cn1cncn1)c1ccc(F)cc1F` [FLUCONAZOLE], the “MIC=<80” value in data set [9] stood at 2 µg/mL (≈ 6.53 µM); against Trichophyton rubrum it was 1 µg/mL (≈ 3.27 µM); against Nannizzia gypsea it was 8 µg/mL (≈ 26.1 µM); against Trichophyton verrucosum it was 2 µg/mL (≈ 6.53 µM).
For `CCN(C/C=C/c1ccccc1)Cc1ccc2c(c1)CCCCC2`, the concentration for half-maximal inhibition (IC50) in data set [8] was above 1250 nM.
Regarding `C/C(=C\c1ccccc1)CN(C)Cc1ccc2c(c1)CCCCC2`, the concentration for half-maximal inhibition (IC50) in data set [8] is above 10000 nM.
Turning to `CN(C/C=C/c1ccccc1)Cc1cccc2c1CCCCC2`, the IC50 in data set [8] is above 10000 nM.
Same read-out and setting: the figure for `Cc1ccc(/C=C/CN(C)Cc2ccc3c(c2)CCCCC3)cc1` is 31 nM; for `CN(CC#Cc1ccccc1)Cc1ccc2c(c1)CCCCC2` it is above 1250 nM; for `CN(C/C=C/c1ccc([N+](=O)[O-])cc1)Cc1ccc2c(c1)CCCC2` it is 94.5 nM.
The same measure, in the same setting: the figure for `CN(C/C=C/c1ccccc1[N+](=O)[O-])Cc1ccc2c(c1)CCCCC2` is above 5000 nM.
Consider `CN(C/C=C/Cc1ccccc1)Cc1ccc2c(c1)CCCCC2`, for which, in data set [8], the concentration for half-maximal inhibition (IC50) is above 10000 nM.
As to `CN(C/C=C/c1cccc([N+](=O)[O-])c1)Cc1ccc2c(c1)CCCCC2`, the IC50 in data set [8] is above 1000 nM.
Regarding `CN(C/C=C/c1ccc([N+](=O)[O-])cc1)Cc1ccc2c(c1)CCCCC2`, in data set [8], the 50% inhibitory concentration (IC50) was determined as 12.4 nM.
Same read-out and setting: the figure for `CN(C/C=C/c1ccc(F)cc1)Cc1ccc2c(c1)CCCCC2` is 39.4 nM; for `CC(C)N(C/C=C/c1ccccc1)Cc1ccc2c(c1)CCCCC2` it is above 10000 nM; for `CN(C/C=C/C=C/c1ccccc1)Cc1ccc2c(c1)CCCCC2` it is 12.2 nM.
On to `CC(=O)N1CCN(c2ccc(OCC3COC(Cn4ccnc4)(c4ccc(Cl)cc4Cl)O3)cc2)CC1` (stereo not given) [KETOCONAZOLE], for which the “MIC=<80” value in data set [9] worked out at 0.0625 µg/mL (≈ 0.118 µM); in the data set with Trichophyton rubrum, 0.5 µg/mL (≈ 0.941 µM); against Nannizzia gypsea it was 2 µg/mL (≈ 3.76 µM); in the data set with Trichophyton verrucosum, 0.0625 µg/mL (≈ 0.118 µM).
For the molecule `CN(C/C=C/c1ccc(Br)cc1)Cc1ccc2c(c1)CCCC2.Cl`, the 50% inhibitory concentration (IC50) came out at 1.3 nM in [8] and 450 nM in data set [11]. In data set [10], the concentration in solution (solubility at 24 h) came to 2100 µg/mL.
As for `CN(C/C=C/c1ccc(Br)cc1)Cc1ccc2c(c1)CCCCC2.Cl`, the half-inhibitory concentration (IC50) in data set [8] is 7.8 nM; in [11], 410 nM. This molecule also came in with a solubility at 24 h in [10] of 570 µg/mL.
On to `CN(C/C=C/c1ccc(Cl)cc1)Cc1ccc2c(c1)CCCC2`, for which the concentration for half-maximal inhibition (IC50) in data set [8] worked out at 12.8 nM.
Still for that read-out and setting: next, `C(=C\c1ccccc1)/COCc1ccc2c(c1)CCCCC2`: above 20000 nM.
For the molecule `C[C@@H](c1ncncc1F)[C@](O)(Cn1cncn1)c1ccc(F)cc1F` [VORICONAZOLE], the “MIC=<80” value in data set [9] stood at 0.03125 µg/mL (≈ 0.0895 µM); with Trichophyton rubrum it was 0.03125 µg/mL (≈ 0.0895 µM); with Nannizzia gypsea, 0.25 µg/mL (≈ 0.716 µM); with Trichophyton verrucosum, 0.03125 µg/mL (≈ 0.0895 µM).
Take `CN(C/C=C/c1ccccc1)Cc1ccc2c(c1)CCCCC2`: the IC50 in data set [8] amounted to 202 nM.
Consider `C/C=C/CN(C)Cc1ccc2c(c1)CCCCC2`, for which, in data set [8], the IC50 was above 50000 nM.
Turning to `C(/C=C/c1ccccc1)=C\COCc1ccc2c(c1)CCCCC2`, in data set [8], the IC50 was above 20000 nM.
On to `Cc1cccc(/C=C/CN(C)Cc2ccc3c(c2)CCCCC3)c1`, for which the half-inhibitory concentration (IC50) in data set [8] turned out to be 770 nM.
As to `CN(C/C=C/c1ccccc1F)Cc1ccc2c(c1)CCCCC2`, the IC50 in data set [8] is 246 nM.
On to `CN(C/C=C/c1ccc(C(F)(F)F)cc1)Cc1ccc2c(c1)CCCC2.Cl`, for which the half-inhibitory concentration (IC50) was 1.9 nM in data set [8] and 500 nM in data set [11]. In addition, in [10], the solubility at 24 h came to 690 µg/mL.
For `CN(C/C=C/c1ccccc1)Cc1cccc2c1CCC2`, the half-inhibitory concentration (IC50) in data set [8] was above 2500 nM.
`CN(C/C=C/c1ccccc1)Cc1ccc2c(c1)CCCC2`: in [8], the concentration for half-maximal inhibition (IC50) came to 603 nM.
With `CN(C/C=C/c1ccc(Cl)cc1)Cc1ccc2c(c1)CCCCC2`, the half-maximal inhibitory concentration (IC50) in data set [8] was 8.8 nM.
Regarding `CN(C/C=C/c1ccco1)Cc1ccc2c(c1)CCCCC2`, the IC50 in data set [8] is above 2500 nM.
Still for that read-out and setting: the figure for `c1ccc(CCCOCc2ccc3c(c2)CCCCC3)cc1` is above 20000 nM.

As a reminder, the IC50 is the midpoint of a concentration-inhibition curve. In general, solubility refers to the dissolved amount per volume that the medium holds. Low values mean little dissolved substance, high ones much dissolved substance.
